From publication PMC11522000 (Nature Microbiology, 2024)
Values after ≈ are worked out from the molar mass of the structure shown. “Also recorded” adds a separate entry of the source. Where two headings read alike, the source gives them in different places.

Assays:
C. parvum [1] = experiment: Cytopathic effect; format: cell-based, Cryptosporidium parvum; conditions: for EC50: read-out: Cp CPE EC50, C. parvum, HCT-8, 48 h
Summary of the method: (§1)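 HCT-8 cells were grown at 37 °C, 5% CO2 in RPMI-1640 with 10% heat-inactivated FBS. Oocysts were excysted in 10 mM HCl/HBSS for 10 min at 37 °C, then in 2 mM sodium taurocholate in L-15/UltraCULTURE medium for 5 min. Infected cells were seeded onto pre-spotted compound (10-point, 3-fold dilution; DMSO and reference-inhibitor controls) and incubated 48 h. Cells were then lysed for a viability read-out, and concentration-response curves were fitted.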

C. hominis = experiment: Cytopathic effect; format: cell-based, Cryptosporidium hominis; conditions: read-out: Ch CPE EC50, HCT-8, 48 h
Summary of the method: as §1

[2] = High-throughput equilibrium solubility; format: physicochemical; conditions: thermodynamic from solid
Summary of the method: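 Equilibrium solubility was measured by a miniaturized shake-flask method with HPLC quantification.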

PAMPA = format: in vitro ADME
P-glycoprotein (MDR1) = experiment: MDCK MDR1 permeability and efflux; format: in vitro ADME; conditions: dog
[3] = Liver microsomes metabolic stability; format: in vitro ADME; conditions: human
Summary of the method: (§2)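 Test compound was incubated with liver microsomes or hepatocytes of each species, and parent depletion was quantified by LC-MS/MS. From this, in vitro half-life and intrinsic clearance were derived, along with predicted metabolic clearance and hepatic extraction ratio.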

[4] = Hepatocytes metabolic stability; format: in vitro ADME; conditions: mouse; for half-life / hepatocyte CLint: hepatocytes
Summary of the method: as §2

[5] = Hepatocytes metabolic stability; format: in vitro ADME; conditions: rat
Summary of the method: as §2

[6] = Hepatocytes metabolic stability; format: in vitro ADME; conditions: dog
Summary of the method: as §2

[7] = Hepatocytes metabolic stability; format: in vitro ADME; conditions: human
Summary of the method: as §2

[8] = Stability in intestinal S9 fraction; format: in vitro ADME; conditions: mouse
Summary of the method: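 Test compound added to intestinal S9 fraction of each species to start the reaction. Incubated in a shaking water bath at 37 °C, with samples taken at sequential timepoints. Samples quenched with ice-cold acetonitrile and analysed by LC-MS/MS. Half-life calculated from the rate of parent compound depletion.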

Plasma stability [9] = format: in vitro ADME; conditions: mouse
Summary of the method: (§3)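 Test compound was added to plasma and incubated at 37 °C in a shaking water bath, with samples taken at sequential timepoints. Samples were quenched with ice-cold acetonitrile and analysed by LC-MS/MS, and half-life was calculated from the depletion rate.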

Plasma stability [10] = format: in vitro ADME; conditions: human
Summary of the method: as §3

Plasma protein binding [11] = format: in vitro ADME; conditions: dog
Plasma protein binding [12] = format: in vitro ADME; conditions: human
CYP3A4 = CYP3A4 (Homo sapiens, UniProt P08684); experiment: CYP450 reversible inhibition; format: in vitro ADME
Sequence of CYP3A4 (P08684 whole entry): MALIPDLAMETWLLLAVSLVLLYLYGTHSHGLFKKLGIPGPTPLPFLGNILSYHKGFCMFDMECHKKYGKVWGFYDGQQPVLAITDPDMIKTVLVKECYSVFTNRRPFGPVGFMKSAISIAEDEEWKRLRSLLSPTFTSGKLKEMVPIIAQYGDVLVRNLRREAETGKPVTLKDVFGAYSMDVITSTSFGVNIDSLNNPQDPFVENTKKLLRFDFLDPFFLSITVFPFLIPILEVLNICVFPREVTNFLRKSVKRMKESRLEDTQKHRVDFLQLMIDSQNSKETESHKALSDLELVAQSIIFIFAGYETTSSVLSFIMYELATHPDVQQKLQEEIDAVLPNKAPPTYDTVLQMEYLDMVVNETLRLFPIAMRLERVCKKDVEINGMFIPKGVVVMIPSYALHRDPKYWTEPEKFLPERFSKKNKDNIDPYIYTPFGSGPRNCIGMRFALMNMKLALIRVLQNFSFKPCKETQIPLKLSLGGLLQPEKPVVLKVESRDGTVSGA

CYP2D6 = CYP2D6 (Homo sapiens, UniProt P10635); experiment: CYP450 reversible inhibition; format: in vitro ADME
Sequence of CYP2D6 (P10635 whole entry): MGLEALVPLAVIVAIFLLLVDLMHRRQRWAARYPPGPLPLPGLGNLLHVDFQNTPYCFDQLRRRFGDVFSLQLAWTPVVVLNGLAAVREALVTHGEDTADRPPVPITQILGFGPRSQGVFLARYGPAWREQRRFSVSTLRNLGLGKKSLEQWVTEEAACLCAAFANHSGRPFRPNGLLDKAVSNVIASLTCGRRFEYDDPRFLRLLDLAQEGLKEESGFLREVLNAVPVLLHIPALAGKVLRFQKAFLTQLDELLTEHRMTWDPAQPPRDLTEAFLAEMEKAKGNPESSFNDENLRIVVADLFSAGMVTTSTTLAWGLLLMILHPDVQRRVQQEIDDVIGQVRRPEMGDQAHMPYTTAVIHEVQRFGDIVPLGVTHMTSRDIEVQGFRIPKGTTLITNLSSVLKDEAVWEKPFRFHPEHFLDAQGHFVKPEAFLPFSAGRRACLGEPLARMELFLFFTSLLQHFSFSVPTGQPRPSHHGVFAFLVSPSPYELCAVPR

CYP2C9 = CYP2C9 (Homo sapiens, UniProt P11712); experiment: CYP450 reversible inhibition; format: in vitro ADME
Sequence of CYP2C9 (P11712 whole entry): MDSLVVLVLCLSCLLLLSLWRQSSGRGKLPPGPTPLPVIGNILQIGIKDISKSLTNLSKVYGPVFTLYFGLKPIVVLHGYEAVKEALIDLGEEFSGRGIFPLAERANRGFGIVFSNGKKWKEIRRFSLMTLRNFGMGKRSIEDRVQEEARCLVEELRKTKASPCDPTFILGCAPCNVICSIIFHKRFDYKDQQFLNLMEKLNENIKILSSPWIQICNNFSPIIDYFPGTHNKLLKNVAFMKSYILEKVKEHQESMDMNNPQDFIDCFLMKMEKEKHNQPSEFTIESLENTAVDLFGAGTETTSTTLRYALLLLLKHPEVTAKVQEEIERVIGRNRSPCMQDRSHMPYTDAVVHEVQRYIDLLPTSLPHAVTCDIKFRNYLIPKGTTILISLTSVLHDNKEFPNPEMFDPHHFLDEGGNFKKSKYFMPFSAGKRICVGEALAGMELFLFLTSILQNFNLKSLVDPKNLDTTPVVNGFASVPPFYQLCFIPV

hNav1.5 = hNav1.5 (Homo sapiens, UniProt Q14524); experiment: Patch clamp Nav1.5 Quattro; format: cell-based
Summary of the method: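 Each channel was stably expressed in HEK293 cells and tested by patch clamp with a 7-point concentration-response.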

rat reticulocytes = experiment: In vivo rat peripheral blood micronucleus assay
Summary of the method: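 Peripheral blood was taken on days 3 and 15, in randomized order, from animals in the 2-week rat toxicology study. Micronucleated reticulocytes were counted by flow cytometry.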

3T3 fibroblast cells = experiment: In vitro 3T3 NRU phototoxicity test; format: cell-based
Summary of the method: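 This followed OECD 432. 3T3 fibroblasts in 96-well plates were exposed to a concentration range of test compound, up to its solubility limit in HBSS, and viability was read by neutral red uptake.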

[13] = Systemic exposure in the mouse efficacy studies; format: in vivo
Plasma stability [14] = format: in vitro ADME; conditions: dog
Summary of the method: as §3

human PXR = experiment: PXR reporter gene assay; format: in vitro ADME
Summary of the method: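 CYP3A4 transactivation was measured in the human hepatoma line DPX-2, which overexpresses human PXR and carries a CYP3A4 promoter-luciferase reporter.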

[15] = Neonatal calf pharmacokinetics; format: in vivo; conditions: bovine, plasma, po, 10 mg/kg
Summary of the method: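 Calves were dosed orally at 10 mg/kg birth weight every 12 h, at least 2 h after feeding. On day 1, blood was drawn before dosing and at several timepoints up to 12 h.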

[16] = 2 weeks GLP rat toxicology study with toxicokinetics; format: in vivo; conditions: both, Wistar; for AUC(0-t): AUC0-8, rat
Summary of the method: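 Male and female Wistar rats were about 7–8 weeks old at receipt and 9–10 weeks old at the start of dosing. They were dosed for 2 weeks at 50, 250 and 1000 mg/kg/day, with toxicokinetic plasma sampling.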

C. parvum [17] = experiment: Live imaging of C. parvum in HCT-8 cells; format: cell-based, Cryptosporidium parvum; conditions: compound at 3 h post infection
ATM = ATM (Homo sapiens, UniProt Q13315); experiment: Kinase assay panel; format: biochemical
Sequence of ATM (Q13315 whole entry): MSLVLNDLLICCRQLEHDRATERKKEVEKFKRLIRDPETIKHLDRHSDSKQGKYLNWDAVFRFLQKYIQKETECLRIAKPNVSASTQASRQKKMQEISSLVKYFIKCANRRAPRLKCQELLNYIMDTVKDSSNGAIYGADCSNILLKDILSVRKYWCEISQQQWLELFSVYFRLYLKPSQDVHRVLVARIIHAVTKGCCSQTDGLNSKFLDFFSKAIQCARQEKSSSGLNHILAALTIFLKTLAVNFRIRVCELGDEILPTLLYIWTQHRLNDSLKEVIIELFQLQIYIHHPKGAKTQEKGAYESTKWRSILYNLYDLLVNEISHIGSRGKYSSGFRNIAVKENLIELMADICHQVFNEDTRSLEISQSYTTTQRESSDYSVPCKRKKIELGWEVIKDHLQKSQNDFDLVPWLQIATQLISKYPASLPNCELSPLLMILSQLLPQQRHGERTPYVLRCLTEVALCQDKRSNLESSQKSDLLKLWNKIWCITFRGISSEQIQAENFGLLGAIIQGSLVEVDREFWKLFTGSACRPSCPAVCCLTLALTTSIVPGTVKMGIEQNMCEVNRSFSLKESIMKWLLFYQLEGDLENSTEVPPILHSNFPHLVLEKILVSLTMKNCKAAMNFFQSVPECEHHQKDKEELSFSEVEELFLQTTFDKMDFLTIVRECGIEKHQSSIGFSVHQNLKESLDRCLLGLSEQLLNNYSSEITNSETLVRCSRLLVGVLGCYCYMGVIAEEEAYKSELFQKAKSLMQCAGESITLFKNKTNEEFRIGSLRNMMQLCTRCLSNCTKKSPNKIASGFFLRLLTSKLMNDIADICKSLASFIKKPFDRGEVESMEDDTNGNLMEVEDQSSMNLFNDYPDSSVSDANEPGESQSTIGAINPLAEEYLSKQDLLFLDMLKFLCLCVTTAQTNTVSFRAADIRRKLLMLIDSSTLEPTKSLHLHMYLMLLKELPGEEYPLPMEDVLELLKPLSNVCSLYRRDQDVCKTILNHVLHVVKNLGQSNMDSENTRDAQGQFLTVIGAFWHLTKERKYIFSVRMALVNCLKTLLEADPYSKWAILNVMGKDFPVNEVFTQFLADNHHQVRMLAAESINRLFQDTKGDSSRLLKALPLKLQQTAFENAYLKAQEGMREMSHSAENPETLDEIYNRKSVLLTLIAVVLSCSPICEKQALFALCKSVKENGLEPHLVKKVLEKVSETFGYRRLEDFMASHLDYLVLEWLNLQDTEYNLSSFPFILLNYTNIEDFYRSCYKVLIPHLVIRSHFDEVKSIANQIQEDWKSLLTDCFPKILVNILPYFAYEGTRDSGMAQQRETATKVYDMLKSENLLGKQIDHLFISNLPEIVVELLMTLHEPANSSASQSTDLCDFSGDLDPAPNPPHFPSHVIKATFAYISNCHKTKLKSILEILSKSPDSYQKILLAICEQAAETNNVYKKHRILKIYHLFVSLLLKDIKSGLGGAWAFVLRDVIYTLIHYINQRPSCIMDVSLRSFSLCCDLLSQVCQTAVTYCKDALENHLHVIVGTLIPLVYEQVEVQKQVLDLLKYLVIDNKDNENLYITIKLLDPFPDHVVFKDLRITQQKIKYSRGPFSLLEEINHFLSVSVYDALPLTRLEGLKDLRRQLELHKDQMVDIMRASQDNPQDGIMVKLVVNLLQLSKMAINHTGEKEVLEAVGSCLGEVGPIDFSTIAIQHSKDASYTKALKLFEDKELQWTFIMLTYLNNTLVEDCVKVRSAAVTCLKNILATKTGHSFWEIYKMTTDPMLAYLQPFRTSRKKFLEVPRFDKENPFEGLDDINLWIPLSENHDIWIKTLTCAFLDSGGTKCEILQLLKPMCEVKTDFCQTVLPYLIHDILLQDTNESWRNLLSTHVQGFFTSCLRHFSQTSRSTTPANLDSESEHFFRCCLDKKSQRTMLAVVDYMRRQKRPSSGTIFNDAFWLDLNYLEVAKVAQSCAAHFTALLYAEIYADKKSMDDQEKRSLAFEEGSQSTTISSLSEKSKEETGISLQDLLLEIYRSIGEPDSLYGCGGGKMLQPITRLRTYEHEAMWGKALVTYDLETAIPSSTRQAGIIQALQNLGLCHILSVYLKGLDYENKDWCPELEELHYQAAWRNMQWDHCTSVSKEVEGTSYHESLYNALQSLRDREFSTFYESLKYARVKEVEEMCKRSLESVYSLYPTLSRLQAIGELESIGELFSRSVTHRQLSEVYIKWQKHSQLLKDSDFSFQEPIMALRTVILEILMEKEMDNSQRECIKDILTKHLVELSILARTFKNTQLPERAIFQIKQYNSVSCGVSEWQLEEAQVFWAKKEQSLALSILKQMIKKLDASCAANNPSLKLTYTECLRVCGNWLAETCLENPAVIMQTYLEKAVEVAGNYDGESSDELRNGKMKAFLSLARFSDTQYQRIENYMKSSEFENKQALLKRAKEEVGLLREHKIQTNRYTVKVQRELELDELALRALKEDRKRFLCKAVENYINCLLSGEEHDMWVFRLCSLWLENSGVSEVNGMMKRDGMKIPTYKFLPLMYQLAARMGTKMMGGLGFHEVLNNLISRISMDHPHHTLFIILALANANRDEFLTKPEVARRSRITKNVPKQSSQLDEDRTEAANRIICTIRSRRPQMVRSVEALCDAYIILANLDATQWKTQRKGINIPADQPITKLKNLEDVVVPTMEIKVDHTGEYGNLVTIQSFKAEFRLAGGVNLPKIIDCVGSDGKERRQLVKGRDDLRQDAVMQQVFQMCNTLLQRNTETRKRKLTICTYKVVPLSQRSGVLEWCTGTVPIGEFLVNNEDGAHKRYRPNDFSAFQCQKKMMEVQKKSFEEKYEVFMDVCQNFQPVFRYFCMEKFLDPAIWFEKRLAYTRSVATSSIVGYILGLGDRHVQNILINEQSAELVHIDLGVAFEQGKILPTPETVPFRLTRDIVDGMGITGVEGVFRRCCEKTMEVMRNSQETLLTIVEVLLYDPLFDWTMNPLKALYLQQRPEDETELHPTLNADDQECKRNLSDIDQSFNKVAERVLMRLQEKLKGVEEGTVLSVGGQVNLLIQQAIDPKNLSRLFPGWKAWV

[18] = plasma, po, 1000 mg/kg/day, EDI048 1000 mg/kg/day, day 1
[19] = plasma, po, 1000 mg/kg/day, EDI048 1000 mg/kg/day, day 14

## CN(C(=O)c1ccn2ncc(-c3ccc(C(N)=O)cc3)c2c1)c1ccc(C#N)cn1 [KDU731, 3–(4-carbamoylphenyl)-N-(5-cyanopyridin-2-yl)-N-methylpyrazolo [1,5-a]pyridine-5-carboxamide, reference compound]
C. parvum [1]; Cryptosporidium parvum, HCT-8, read-out: approximate C. parvum CPE assay EC90
  EC90: ~500 nM
C. parvum [1]
  EC50: 100 nM
C. hominis; C. hominis
  EC50: 130 nM
[2]; FaSSIF
  solubility: 48 µM (≈ 19 µg/mL)
[2]; pH 6.8, aqueous buffer
  solubility: 19 µM (≈ 7.53 µg/mL)
PAMPA
  PAMPA (% calc fraction absorbed): 34.7%
P-glycoprotein (MDR1); MDCK-MDR1
  Papp A→B: 1.95 ×10⁻⁶ cm/s
  Papp B→A: 15.5 ×10⁻⁶ cm/s
  efflux ratio: 7.93
[3]
  Microsomal ER: 39%
  microsomal CLint: 13 µL/min/mg
[4]
  Hepatocytes ER: 18%
  half-life: > 175 min
  hepatocyte CLint: < 4 µL/min/1e6 cells
[5]
  Hepatocytes ER: 36%
[5]; hepatocytes
  hepatocyte CLint: 6.9 µL/min/1e6 cells
[6]
  Hepatocytes ER: 10%
[7]
  Hepatocytes ER: 60%
  Hepatocytes clearance: 12 μl/min/million cells
[7]; hepatocytes
  half-life: 57.9 min
[8]
  half-life: > 240 min
Plasma stability [9]
  half-life: 85.2 min
Plasma stability [10]
  half-life: > 120 min
Plasma protein binding [11]
  % Plasma protein binding: 70.8%
Plasma protein binding [12]
  % Plasma protein binding: 79.1%
CYP3A4
  IC50: > 50000 nM
CYP2D6
  IC50: > 50000 nM
CYP2C9
  IC50: > 4800 nM
hNav1.5
  IC50: > 50000 nM
Rat reticulocytes
  In vivo rat reticulocytes MN induction: induce micronuclei; also recorded: Positive
3T3 fibroblast cells
  Phototoxicity: Negative
  Phototoxicity PIF value: 3.1
[13]; mouse efficacy study, 10 mg kg^−1 oral
  AUC (time 0 to last timepoint): 2,982 nM h

## CNC(=O)c1ccc(-c2cnn3ccc(C(=O)N(C)c4ccc(Cl)c(C(=O)OC)c4)cc23)cc1 [EDI048, methyl 2-chloro-5-(N-methyl-3-(4-(methylcarbamoyl)phenyl)pyrazolo[1,5-a]pyridine-5-carboxamido)benzoate]
C. parvum [1]
  EC50: 50 nM
C. hominis; Cryptosporidium hominis
  EC50: 50 ± 1 nM
[2]; FaSSIF, Solubility FaSSIF
  solubility: 198 µM (≈ 94.4 µg/mL)
[2]; pH 6.8, aqueous buffer, Solubility pH 6.8, pH 6.8
  solubility: 54 µM (≈ 25.8 µg/mL)
PAMPA
  PAMPA (% calc fraction absorbed): 97%
P-glycoprotein (MDR1); MDCK-MDR1
  Papp A→B: 7.92 ×10⁻⁶ cm/s
  efflux ratio: 1.62
P-glycoprotein (MDR1); MDCK-MDR1, Permeability B–A, MDCK MDR1, basolateral to apical
  Papp B→A: 12.9 ×10⁻⁶ cm/s
[3]
  Microsomal ER: 92%
[3]; liver microsomes
  microsomal CLint: 222 µL/min/mg
[4]
  Hepatocytes ER: 93%
  half-life: 2.8 min
  hepatocyte CLint: > 250 µL/min/1e6 cells
[6]
  Hepatocytes ER: 83%
[6]; hepatocytes
  hepatocyte CLint: 28.5 µL/min/1e6 cells
[7]; hepatocytes
  half-life: < 3 min
  hepatocyte CLint: > 231 µL/min/1e6 cells
[8]
  half-life: 45 min
Plasma stability [9]; Plasma T1/2, mouse plasma
  half-life: 15.3 min
Plasma stability [9]; Plasma T1/2, rodent plasma
  half-life: 12 to 15 min
Plasma stability [14]
  Plasma T1/2: > 120 min
Plasma stability [14]; Plasma T1/2, dog plasma
  half-life: > 240 min
Plasma stability [10]
  Plasma T1/2: > 120 min
Plasma stability [10]; Plasma T1/2, human plasma
  half-life: > 240 min
Plasma protein binding [11]; plasma
  fraction unbound: 0.061
Plasma protein binding [12]; plasma
  fraction unbound: 0.045
CYP3A4
  IC50: 10500 nM
CYP2D6
  IC50: > 25000 nM
CYP2C9
  IC50: 2510 nM
Human PXR
  induction of human pregnane X receptor: did not induce human pregnane X receptor
hNav1.5
  IC50: > 50000 nM
Rat reticulocytes
  In vivo rat reticulocytes MN induction: Negative
3T3 fibroblast cells
  Phototoxicity: Negative
  Phototoxicity PIF value: 1.8
[13]; mouse, oral 1 and 3 mg kg^−1
  systemic exposure: no detectable EDI048 systemic exposure
[15]; infected calves with diarrhea
  Tmax: 720 min
[15]; uninfected healthy calves
  Tmax: 120 min
[16]; in vivo, po
  NOAEL at 14 days: 1000 mg/kg/day
[16]; plasma, oral, rat toxicity study
  Tmax: 30 min
[16]; [18]
  AUC(0-t): 11.1 ng·h/mL
  Tmax: 30 min
[16]; [19]
  AUC(0-t): 18.6 ng·h/mL
  Tmax: 30 min
[16]; plasma, po, 1000 mg/kg/day, Cmax, EDI048 1000 mg/kg/day, day 14
  Cmax: 4.13 ng/mL
C. parvum [17]
  live imaging of infected HCT-8 cells: parasites were arrested at the meront stage, preventing egress
ATM
  IC50: 445 nM
  selectivity ATM over CpPI(4)K inhibition: > 100 fold
